IC50, EC50 and Maximal effect data for nine compounds are collected here from ChEMBL document CHEMBL1144443, “Novel 3D pharmacophore of alpha-MSH/gamma-MSH hybrids leads to selective human MC1R and MC3R analogues” (J Med Chem, 2005).

A word on the IC50: it is the concentration at which inhibition is half-maximal. High values mean lower potency, low ones higher potency. The EC50 is the concentration needed to bring the measured effect to its halfway point. A low value points to greater potency.

Where a SMILES comes first, the peptide text is derived from it. [ ]: non-standard residue; d: D form. d2Nal = N[C@H](Cc1ccc2ccccc2c1)C(=O)O; Nle = CCCC[C@H](N)C(=O)O

The target in assay [1] is T1, Melanocortin receptor 4 (Homo sapiens, UniProt P32245). It counts as cell-based, HEK293.
In assay [2] the target is T1, Melanocortin receptor 4. Kind of assay: Effective concentration for intracellular cAMP accumulation in human melanocortin 4 receptor expressing HEK 293 cells; (N = 4). The assay is classed as functional, cell-based, HEK293.
Assay [3] has as its target T2, Melanocortin receptor 3 (Homo sapiens, UniProt P41968). The assay is classed as cell-based, HEK293.
Assay [4] addresses T3, Melanocortin receptor 5 (Homo sapiens, UniProt P33032). It counts as cell-based, HEK293.
Assay [5] addresses T2, Melanocortin receptor 3. Kind of assay: Effective concentration for intracellular cAMP accumulation in human melanocortin 3 receptor expressing HEK 293 cells; (N = 4). It counts as functional, cell-based, HEK293. The method in brief: (§1)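 HEK293 cells transfected with human MCRs, grown in MEM with 10% FBS, seeded 48 h before at 100 000 cells/well. Stopped with ice-cold Tris/EDTA, boiled 15 min, centrifuged; cAMP in supernatant measured by competitive binding kit. EC50 and maximal response by nonlinear least-squares fit.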
For orientation: Cyclic AMP is a second messenger, typically raised through Gs and lowered through Gi signalling.

Assay [6] deals with T3, Melanocortin receptor 5. The assay can be described thus: Effective concentration for intracellular cAMP accumulation in human melanocortin 5 receptor expressing HEK 293 cells; (N = 4). It counts as functional, cell-based, HEK293. The method in brief:
as §1

Assay [7] deals with T4, Melanocyte-stimulating hormone receptor (Homo sapiens, UniProt Q01726). It counts as cell-based, HEK293.
Target sequence in this assay (Q01726 whole entry): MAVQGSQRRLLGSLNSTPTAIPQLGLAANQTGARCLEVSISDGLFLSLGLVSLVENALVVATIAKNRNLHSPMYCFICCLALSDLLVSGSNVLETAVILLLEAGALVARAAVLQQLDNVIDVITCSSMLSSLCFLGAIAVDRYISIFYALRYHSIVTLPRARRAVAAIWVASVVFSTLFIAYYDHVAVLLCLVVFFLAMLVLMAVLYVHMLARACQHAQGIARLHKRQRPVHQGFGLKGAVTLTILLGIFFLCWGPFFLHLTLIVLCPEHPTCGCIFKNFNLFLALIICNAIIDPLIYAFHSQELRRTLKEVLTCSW
Assay [8] addresses T4, Melanocyte-stimulating hormone receptor. The assay can be described thus: Effective concentration for intracellular cAMP accumulation in human melanocortin 1 receptor expressing HEK 293 cells; (N = 4). The assay is classed as functional, cell-based, HEK293. The procedure, abridged: as §1
Target sequence in this assay (Q01726 whole entry): as above
In assay [9] the target is T3, Melanocortin receptor 5. The assay can be described thus: Effective concentration for intracellular cAMP accumulation in human melanocortin 5 receptor expressing HEK 293 cells; (N = 4), No activity. It counts as functional, cell-based. The note with it: hek293. The procedure, abridged:
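HEK293 cells transfected with human MCRs, grown in MEM with 10% FBS, seeded 48 h before at 100 000 cells/well. Preincubated 1 min at 37 °C in EBSS with IBMX, then exposed 3 min at 37 °C to peptide (10^-10 to 10^-5 M). Stopped with ice-cold Tris/EDTA, boiled 15 min, centrifuged; cAMP in supernatant measured by competitive binding kit. EC50 and maximal response by nonlinear least-squares fit.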

Assay [10] addresses T1, Melanocortin receptor 4. Conditions: HEK293; call rule not given here.
The target of assay [11] is T4, Melanocyte-stimulating hormone receptor. Kind of assay: Maximal effect on human melanocortin 1 receptor expressing HEK 293 cells. Conditions: HEK293. The assay is classed as functional, cell-based. The method in brief: as §1
Target sequence in this assay (Q01726 whole entry, looked up): as the sequence (Q01726 whole entry) above
Assay [12] has as its target T2, Melanocortin receptor 3. The assay can be described thus: Maximal effect on human melanocortin 3 receptor expressing HEK 293 cells. It counts as functional, cell-based. The note with it: HEK293. The method in brief: as §1
Assay [13] deals with T3, Melanocortin receptor 5. The assay can be described thus: Maximal effect on human melanocortin 5 receptor expressing HEK 293 cells. It counts as functional, cell-based. Conditions: HEK293. The procedure, abridged:
as §1

T3 sequence (P33032 whole entry): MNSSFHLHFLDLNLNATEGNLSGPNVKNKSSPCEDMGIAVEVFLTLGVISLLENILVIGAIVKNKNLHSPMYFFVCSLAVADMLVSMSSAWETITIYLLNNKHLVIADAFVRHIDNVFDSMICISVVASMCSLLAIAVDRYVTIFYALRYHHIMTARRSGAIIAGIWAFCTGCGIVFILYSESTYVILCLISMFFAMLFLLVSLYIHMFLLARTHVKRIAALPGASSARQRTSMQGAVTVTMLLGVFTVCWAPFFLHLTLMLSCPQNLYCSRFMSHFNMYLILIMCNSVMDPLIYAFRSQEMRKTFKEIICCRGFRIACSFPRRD
T2 sequence (P41968 whole entry): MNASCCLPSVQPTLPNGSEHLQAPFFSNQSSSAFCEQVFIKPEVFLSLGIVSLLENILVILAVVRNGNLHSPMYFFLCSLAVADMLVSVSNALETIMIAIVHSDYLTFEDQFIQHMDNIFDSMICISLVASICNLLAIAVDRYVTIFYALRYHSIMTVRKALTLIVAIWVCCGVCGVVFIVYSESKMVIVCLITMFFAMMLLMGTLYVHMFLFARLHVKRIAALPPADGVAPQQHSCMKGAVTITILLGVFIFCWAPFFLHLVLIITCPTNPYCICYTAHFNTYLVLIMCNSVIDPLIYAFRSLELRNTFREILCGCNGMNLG
T1 sequence (P32245 whole entry): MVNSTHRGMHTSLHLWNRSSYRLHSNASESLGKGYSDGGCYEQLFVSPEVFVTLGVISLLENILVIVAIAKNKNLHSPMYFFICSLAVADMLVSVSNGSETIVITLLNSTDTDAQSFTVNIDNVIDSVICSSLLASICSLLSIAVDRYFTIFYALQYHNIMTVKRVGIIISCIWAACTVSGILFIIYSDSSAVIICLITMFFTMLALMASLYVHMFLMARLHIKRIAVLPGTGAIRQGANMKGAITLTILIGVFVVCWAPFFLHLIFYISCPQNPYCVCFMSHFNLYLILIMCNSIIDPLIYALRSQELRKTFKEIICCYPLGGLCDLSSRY

The compound `CCCC[C@H](NC(=O)[C@@H](NC(=O)[C@@H](N)Cc1ccc(O)cc1)C(C)C)C(=O)NCC(=O)N[C@@H](Cc1c[nH]cn1)C(=O)N[C@@H](Cc1ccccc1)C(=O)N[C@@H](CCCN=C(N)N)C(=O)N[C@@H](Cc1c[nH]c2ccccc12)C(=O)N[C@@H](CC(=O)O)C(=O)N[C@@H](CCCN=C(N)N)C(=O)N[C@@H](Cc1ccccc1)C(=O)NCC(N)=O` came in with an IC50 at Melanocortin receptor 4 [1] of 64 nM. This counts as double-digit nanomolar.

`CCCC[C@H](NC(=O)[C@@H](NC(=O)[C@@H](N)Cc1ccc(O)cc1)C(C)C)C(=O)NCC(=O)N[C@@H](Cc1c[nH]cn1)C(=O)N[C@H](Cc1ccccc1)C(=O)N[C@@H](CCCN=C(N)N)C(=O)N[C@H](Cc1c[nH]c2ccccc12)C(=O)N[C@@H](CC(=O)O)C(=O)N[C@@H](CCCN=C(N)N)C(=O)N[C@@H](Cc1ccccc1)C(=O)NCC(N)=O` yielded an IC50 at Melanocortin receptor 4 [1] of 17 nM. This compound gave an EC50 on Melanocortin receptor 4 [2] of 29 nM.

Take `CCCC[C@H](NC(=O)[C@@H](NC(=O)[C@@H](N)Cc1ccc(O)cc1)C(C)C)C(=O)NCC(=O)N1CCC[C@H]1C(=O)N[C@@H](Cc1ccccc1)C(=O)N[C@@H](CCCN=C(N)N)C(=O)N[C@H](Cc1ccc2ccccc2c1)C(=O)N[C@@H](CC(=O)O)C(=O)N[C@@H](CCCN=C(N)N)C(=O)N[C@@H](Cc1ccccc1)C(=O)NCC(N)=O`: the values for the IC50 against Melanocortin receptor 3 [3] and on Melanocortin receptor 5 [4] were 32 nM and 650 nM, respectively. In addition, the figures for the EC50 on Melanocortin receptor 3 [5] and at Melanocortin receptor 5 [6] were 13 nM and 250 nM, respectively.

Turning to `CCCC[C@H](NC(=O)[C@@H](NC(=O)[C@@H](N)Cc1ccc(O)cc1)C(C)C)C(=O)NCC(=O)N1CCC[C@H]1C(=O)N[C@H](Cc1ccc2ccccc2c1)C(=O)N[C@@H](CCCN=C(N)N)C(=O)N[C@H](Cc1ccc2ccccc2c1)C(=O)N[C@@H](CC(=O)O)C(=O)N[C@@H](CCCN=C(N)N)C(=O)N[C@@H](Cc1ccccc1)C(=O)NCC(N)=O`, the IC50 was found to be 3 nM against Melanocortin receptor 3 [3], 4 nM on Melanocortin receptor 4 [1], 2 nM against Melanocortin receptor 5 [4] and 2 nM in assay [7]. The 50% effective concentration (EC50) was 2 nM in [8], 11 nM on Melanocortin receptor 3 [5], 3.3 nM at Melanocortin receptor 4 [2] and “Not Active” on Melanocortin receptor 5 [9].

On to `CCCC[C@H](NC(=O)[C@@H](NC(=O)[C@@H](N)Cc1ccc(O)cc1)C(C)C)C(=O)NCC(=O)N[C@@H](Cc1c[nH]cn1)C(=O)N[C@@H](Cc1ccccc1)C(=O)N[C@@H](CCCN=C(N)N)C(=O)N[C@@H](Cc1c[nH]c2ccccc12)C(=O)N[C@@H](CC(=O)O)C(=O)N[C@@H](CCCN=C(N)N)C(=O)N[C@@H](Cc1ccccc1)C(=O)NCC(=O)O`, for which the Maximal effect on Melanocortin receptor 4 [10] is 100%.

With `CCCC[C@H](NC(=O)[C@@H](NC(=O)[C@@H](N)Cc1ccc(O)cc1)C(C)C)C(=O)NCC(=O)N[C@H](Cc1ccc2ccccc2c1)C(=O)N[C@@H](Cc1ccccc1)C(=O)N[C@@H](CCCN=C(N)N)C(=O)N[C@@H](Cc1c[nH]c2ccccc12)C(=O)N[C@@H](CC(=O)O)C(=O)N[C@@H](CCCN=C(N)N)C(=O)N[C@@H](Cc1ccccc1)C(=O)NCC(N)=O`, the figures for the IC50 against Melanocortin receptor 3 [3] (hek293), at Melanocortin receptor 4 [1] (hek293) and on Melanocortin receptor 5 [4] (hek293) were 3000 nM, 1990 nM and 1000 nM, respectively. The EC50 at Melanocortin receptor 3 [5] (hek293) is > 10000 nM; at Melanocortin receptor 4 [2] (hek293), > 10000 nM; at Melanocortin receptor 5 [6] (hek293) it was 870 nM.

With `CCCC[C@H](NC(=O)[C@@H](NC(=O)[C@@H](N)Cc1ccc(O)cc1)C(C)C)C(=O)NCC(=O)N[C@@H](Cc1c[nH]cn1)C(=O)N[C@H](Cc1ccccc1)C(=O)N[C@@H](CCCN=C(N)N)C(=O)N[C@H](Cc1ccc2ccccc2c1)C(=O)N[C@@H](CC(=O)O)C(=O)N[C@@H](CCCN=C(N)N)C(=O)N[C@@H](Cc1ccccc1)C(=O)NCC(N)=O`, the IC50 on Melanocortin receptor 3 [3] stood at 6 nM; on Melanocortin receptor 4 [1], 6 nM; against Melanocortin receptor 5 [4], 5 nM; in [7], 0.7 nM. Besides, the EC50 turned out to be 2 nM in assay [8], 36 nM at Melanocortin receptor 4 [2] and 200 nM on Melanocortin receptor 5 [6].

In the case of `CCCC[C@H](NC(=O)[C@@H](NC(=O)[C@@H](N)Cc1ccc(O)cc1)C(C)C)C(=O)NCC(=O)N1CCC[C@H]1C(=O)N[C@@H](Cc1ccccc1)C(=O)N[C@@H](CCCN=C(N)N)C(=O)N[C@H](Cc1ccc2ccccc2c1)C(=O)N[C@@H](CC(=O)O)C(=O)N[C@@H](CCCN=C(N)N)C(=O)N[C@@H](Cc1ccccc1)C(=O)NCC(=O)O`, the Maximal effect in assay [11] came out at 120%; at Melanocortin receptor 3 [12] it was 28%; on Melanocortin receptor 5 [13] it was 46%; on Melanocortin receptor 4 [10] it was 14%.

In the case of `CCCC[C@H](NC(=O)[C@@H](NC(=O)[C@@H](N)Cc1ccc(O)cc1)C(C)C)C(=O)NCC(=O)N[C@@H](Cc1cnc[nH]1)C(=O)N[C@H](Cc1ccc2ccccc2c1)C(=O)N[C@@H](CCCNC(=N)N)C(=O)N[C@H](Cc1ccccc1)C(=O)N[C@@H](CC(=O)O)C(=O)N[C@@H](CCCNC(=N)N)C(=O)N[C@@H](Cc1ccccc1)C(=O)NCC(N)=O` (H-YV[Nle]GH[d2Nal]R[dF]DRFG-NH2), the IC50 is 6 nM against Melanocortin receptor 3 [3], 20 nM at Melanocortin receptor 4 [1], 3.3 nM against Melanocortin receptor 5 [4] and 0.16 nM in [7]. For the same compound, the EC50 is 1.5 nM in assay [8], 951 nM on Melanocortin receptor 3 [5], 2700 nM on Melanocortin receptor 4 [2] and 490 nM on Melanocortin receptor 5 [6].
